Results as given in ChEMBL document CHEMBL5226356, “Ring Size as an Independent Variable in Cyclooligomeric Depsipeptide Antiarrhythmic Activity” (ACS Med Chem Lett, 2021).
The source made the active and inactive calls. No cut-off for these calls is given here.

Key:
[1] = target: Ryanodine receptor 2 (Mus musculus) (UniProt E9Q401); assay: Inhibition of RyR2 in Casq2 gene knockout mouse cardiomyocytes assessed as reduction in calcium sparks frequency at 25 uM incubated for 60 mins; type: cell-based; details: Cardiomyocyte
Method in brief: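 Isolated ventricular cardiomyocytes were permeabilized with saponin, which opens the sarcolemma but leaves the SR membrane intact. Cells were incubated with 25 μM compound or DMSO vehicle for 60 min (extended from the 10 min screen). RyR2 activity was read as the frequency of Ca2+ sparks relative to vehicle. Statistics were one-way ANOVA with Tukey's post hoc test.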

[2] = Kinetic solubility of the compound in phosphate buffer at pH 7.4 at 25 uM incubated for 2 hrs by nephelometry; type: physicochemical; details: pH 7.4, 2 h
[3] = Kinetic solubility of the compound in Hanks Bile Salt Solution at 25 uM incubated for 2 hrs by nephelometry; type: ADME
[4] = target: Ryanodine receptor 2 (Mus musculus) (UniProt E9Q401); assay: Inhibition of RyR2 in Casq2 gene knockout mouse cardiomyocytes assessed as reduction in calcium sparks frequency at 25 uM incubated for 10 mins; type: cell-based; details: Cardiomyocyte
Method in brief: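 Isolated ventricular cardiomyocytes permeabilized with saponin, which opens the sarcolemma but leaves the SR membrane intact. Cells incubated 10 min with 25 μM compound or DMSO vehicle. RyR2 activity read as spontaneous Ca2+ spark frequency and compared to vehicle; statistics by one-way ANOVA with Tukey's posthoc test.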

[5] = target: Ryanodine receptor 2 (Mus musculus, UniProt E9Q401); assay: Inhibition of RyR2 in Casq2 gene knockout mouse cardiomyocytes assessed as reduction in calcium sparks frequency incubated for 30 mins; type: cell-based, Cardiomyocyte
Method in brief: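 Saponin-permeabilized isolated ventricular cardiomyocytes (sarcolemma opened, SR membrane intact) incubated 30 min with compound across a concentration range for concentration-response curves. Read-out is frequency of spontaneous Ca2+ sparks, used as a measure of RyR2 activity. DMSO served as vehicle.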

Chain of Ryanodine receptor 2 (Mus musculus) (E9Q401 whole entry): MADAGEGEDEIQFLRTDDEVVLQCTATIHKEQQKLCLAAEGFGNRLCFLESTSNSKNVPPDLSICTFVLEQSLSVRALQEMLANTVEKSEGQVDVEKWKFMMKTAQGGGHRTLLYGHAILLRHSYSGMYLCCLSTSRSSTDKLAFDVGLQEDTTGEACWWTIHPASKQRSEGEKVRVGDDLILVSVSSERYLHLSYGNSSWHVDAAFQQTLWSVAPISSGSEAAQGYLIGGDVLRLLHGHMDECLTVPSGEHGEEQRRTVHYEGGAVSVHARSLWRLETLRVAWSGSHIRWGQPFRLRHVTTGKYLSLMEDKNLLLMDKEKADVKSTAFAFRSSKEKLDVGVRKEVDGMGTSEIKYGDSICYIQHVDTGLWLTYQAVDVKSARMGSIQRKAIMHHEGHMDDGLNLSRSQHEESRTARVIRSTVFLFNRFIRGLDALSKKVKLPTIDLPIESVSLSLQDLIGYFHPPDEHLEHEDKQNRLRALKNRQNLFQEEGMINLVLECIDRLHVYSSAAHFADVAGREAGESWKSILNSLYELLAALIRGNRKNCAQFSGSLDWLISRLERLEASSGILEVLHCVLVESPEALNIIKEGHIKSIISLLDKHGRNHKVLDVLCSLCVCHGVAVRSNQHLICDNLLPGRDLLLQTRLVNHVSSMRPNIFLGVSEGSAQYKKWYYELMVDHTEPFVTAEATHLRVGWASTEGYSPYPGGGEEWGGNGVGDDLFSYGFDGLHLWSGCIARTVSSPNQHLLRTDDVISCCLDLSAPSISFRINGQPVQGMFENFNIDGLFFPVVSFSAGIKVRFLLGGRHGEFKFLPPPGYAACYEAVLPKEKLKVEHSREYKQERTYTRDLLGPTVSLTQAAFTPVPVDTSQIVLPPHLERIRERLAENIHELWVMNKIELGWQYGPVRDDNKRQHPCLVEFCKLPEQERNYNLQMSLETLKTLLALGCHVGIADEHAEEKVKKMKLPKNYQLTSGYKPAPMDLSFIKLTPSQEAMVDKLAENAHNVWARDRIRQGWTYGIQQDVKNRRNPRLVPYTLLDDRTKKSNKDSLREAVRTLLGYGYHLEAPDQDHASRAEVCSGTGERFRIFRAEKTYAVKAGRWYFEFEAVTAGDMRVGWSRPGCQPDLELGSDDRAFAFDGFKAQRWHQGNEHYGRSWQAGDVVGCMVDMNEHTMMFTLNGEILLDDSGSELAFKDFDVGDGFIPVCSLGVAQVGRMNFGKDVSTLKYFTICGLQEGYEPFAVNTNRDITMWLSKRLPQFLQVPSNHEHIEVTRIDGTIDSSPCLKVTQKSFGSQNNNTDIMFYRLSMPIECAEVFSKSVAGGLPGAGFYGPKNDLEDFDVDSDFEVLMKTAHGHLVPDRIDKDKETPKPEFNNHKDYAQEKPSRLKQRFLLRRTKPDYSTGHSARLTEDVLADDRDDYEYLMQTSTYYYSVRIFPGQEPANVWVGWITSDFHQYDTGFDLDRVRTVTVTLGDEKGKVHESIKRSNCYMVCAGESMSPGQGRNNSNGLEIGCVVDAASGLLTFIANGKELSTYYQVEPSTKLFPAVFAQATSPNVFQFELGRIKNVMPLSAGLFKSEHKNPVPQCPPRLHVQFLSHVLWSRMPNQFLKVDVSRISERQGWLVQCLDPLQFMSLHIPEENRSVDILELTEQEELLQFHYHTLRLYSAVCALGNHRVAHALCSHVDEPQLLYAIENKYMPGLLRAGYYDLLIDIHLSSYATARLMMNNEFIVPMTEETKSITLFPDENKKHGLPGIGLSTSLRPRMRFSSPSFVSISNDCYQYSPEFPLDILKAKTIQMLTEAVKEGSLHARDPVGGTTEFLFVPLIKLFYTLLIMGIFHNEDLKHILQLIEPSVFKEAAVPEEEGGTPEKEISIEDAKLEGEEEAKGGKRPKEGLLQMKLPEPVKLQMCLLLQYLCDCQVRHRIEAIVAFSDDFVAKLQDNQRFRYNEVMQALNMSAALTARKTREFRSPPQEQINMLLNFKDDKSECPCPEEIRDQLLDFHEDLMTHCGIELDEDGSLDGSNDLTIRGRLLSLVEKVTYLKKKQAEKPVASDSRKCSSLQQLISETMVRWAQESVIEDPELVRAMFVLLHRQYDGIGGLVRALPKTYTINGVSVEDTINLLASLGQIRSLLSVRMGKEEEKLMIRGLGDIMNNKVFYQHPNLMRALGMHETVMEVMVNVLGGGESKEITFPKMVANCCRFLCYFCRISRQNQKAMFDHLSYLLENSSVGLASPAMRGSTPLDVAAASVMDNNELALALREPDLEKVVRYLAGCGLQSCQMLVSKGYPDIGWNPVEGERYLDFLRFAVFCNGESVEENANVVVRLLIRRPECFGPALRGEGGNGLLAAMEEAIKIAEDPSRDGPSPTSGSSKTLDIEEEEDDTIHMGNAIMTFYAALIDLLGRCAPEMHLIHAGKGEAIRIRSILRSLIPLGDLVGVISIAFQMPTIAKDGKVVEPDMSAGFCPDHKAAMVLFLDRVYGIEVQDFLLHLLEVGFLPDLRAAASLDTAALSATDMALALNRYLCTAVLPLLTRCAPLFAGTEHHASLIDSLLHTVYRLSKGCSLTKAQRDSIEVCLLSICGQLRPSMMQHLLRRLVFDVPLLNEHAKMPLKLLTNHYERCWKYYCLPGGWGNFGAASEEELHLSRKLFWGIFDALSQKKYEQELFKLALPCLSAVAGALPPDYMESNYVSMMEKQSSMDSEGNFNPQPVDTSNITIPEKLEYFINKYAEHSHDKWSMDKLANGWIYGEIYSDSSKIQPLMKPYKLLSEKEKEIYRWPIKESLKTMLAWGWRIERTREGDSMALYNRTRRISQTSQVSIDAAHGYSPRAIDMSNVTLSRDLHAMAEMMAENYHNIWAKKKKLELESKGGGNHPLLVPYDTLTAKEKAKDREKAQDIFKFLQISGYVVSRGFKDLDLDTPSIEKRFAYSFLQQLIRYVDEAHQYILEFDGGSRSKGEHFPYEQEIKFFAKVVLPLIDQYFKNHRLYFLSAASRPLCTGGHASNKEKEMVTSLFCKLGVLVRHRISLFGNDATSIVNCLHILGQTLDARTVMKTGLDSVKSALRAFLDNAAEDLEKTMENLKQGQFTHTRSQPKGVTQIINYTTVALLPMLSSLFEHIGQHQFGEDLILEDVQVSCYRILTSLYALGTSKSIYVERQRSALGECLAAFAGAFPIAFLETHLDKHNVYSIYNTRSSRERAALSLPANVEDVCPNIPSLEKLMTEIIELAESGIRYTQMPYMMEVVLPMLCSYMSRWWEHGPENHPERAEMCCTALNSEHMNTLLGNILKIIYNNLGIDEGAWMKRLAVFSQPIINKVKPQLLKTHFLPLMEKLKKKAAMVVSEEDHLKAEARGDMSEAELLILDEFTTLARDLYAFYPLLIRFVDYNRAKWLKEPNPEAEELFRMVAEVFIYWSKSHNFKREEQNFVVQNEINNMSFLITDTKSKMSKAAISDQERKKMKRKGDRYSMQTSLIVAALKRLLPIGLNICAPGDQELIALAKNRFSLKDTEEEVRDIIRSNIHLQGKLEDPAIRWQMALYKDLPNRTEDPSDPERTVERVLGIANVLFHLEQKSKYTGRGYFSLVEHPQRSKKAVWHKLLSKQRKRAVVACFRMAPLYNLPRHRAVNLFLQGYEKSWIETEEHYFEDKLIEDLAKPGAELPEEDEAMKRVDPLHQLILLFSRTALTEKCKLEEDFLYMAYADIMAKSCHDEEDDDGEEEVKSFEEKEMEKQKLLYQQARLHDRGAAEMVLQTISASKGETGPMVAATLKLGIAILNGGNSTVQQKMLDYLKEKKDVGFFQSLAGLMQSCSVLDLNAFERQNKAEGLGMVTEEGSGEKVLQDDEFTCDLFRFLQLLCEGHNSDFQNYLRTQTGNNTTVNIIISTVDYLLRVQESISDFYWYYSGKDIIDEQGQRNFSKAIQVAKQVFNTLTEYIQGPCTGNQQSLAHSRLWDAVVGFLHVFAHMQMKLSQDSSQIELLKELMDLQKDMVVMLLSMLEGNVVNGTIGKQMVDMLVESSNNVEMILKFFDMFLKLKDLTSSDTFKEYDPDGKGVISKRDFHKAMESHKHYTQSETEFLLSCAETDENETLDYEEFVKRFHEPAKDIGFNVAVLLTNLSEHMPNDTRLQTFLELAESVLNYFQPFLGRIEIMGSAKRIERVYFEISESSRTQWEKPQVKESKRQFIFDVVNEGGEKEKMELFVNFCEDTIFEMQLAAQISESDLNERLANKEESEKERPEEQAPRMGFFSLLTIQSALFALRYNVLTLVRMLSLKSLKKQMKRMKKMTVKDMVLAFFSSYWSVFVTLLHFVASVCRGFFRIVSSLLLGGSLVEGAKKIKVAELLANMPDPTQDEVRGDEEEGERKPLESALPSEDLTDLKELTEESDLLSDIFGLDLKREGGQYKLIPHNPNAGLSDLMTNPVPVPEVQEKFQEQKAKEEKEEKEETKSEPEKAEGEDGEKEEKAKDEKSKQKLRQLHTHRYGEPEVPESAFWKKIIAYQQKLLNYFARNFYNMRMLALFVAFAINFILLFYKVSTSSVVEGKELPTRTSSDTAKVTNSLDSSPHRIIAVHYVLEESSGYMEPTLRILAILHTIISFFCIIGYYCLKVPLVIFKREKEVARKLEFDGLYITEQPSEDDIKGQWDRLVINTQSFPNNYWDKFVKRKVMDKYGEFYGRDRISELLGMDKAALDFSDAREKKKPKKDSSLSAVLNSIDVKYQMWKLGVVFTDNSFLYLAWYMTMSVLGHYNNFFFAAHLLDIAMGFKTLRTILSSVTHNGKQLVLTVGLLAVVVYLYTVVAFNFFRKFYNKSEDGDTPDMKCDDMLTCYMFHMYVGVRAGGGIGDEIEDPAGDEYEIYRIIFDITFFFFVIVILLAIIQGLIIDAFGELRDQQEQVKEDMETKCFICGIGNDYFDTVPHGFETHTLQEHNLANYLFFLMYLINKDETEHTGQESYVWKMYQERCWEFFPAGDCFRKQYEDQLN
Chain of Ryanodine receptor 2 (E9Q401 whole entry): as above

Row | SMILES | inhibition [1] | Kinetic_solubility [2] | Kinetic_solubility [3] | inhibition [4] | IC50 [5] [µM]
1 | CCCCC[C@@H]1OC(=O)[C@@H](C)N(C)C(=O)[C@H](CCCCC)OC(=O)[C@@H](C)N(C)C(=O)[C@H](CCCCC)OC(=O)[C@@H](C)N(C)C(=O)[C@H](CCCCC)OC(=O)[C@@H](C)N(C)C(=O)[C@H](CCCCC)OC(=O)[C@@H](C)N(C)C1=O | inactive | Soluble | Soluble | inactive | –
2 | CCCCC[C@H](OC(=O)[C@@H](C)N(C)C(=O)[C@H](CCCCC)OC(=O)[C@@H](C)N(C)C(=O)OC(C)(C)C)C(=O)OCc1ccccc1 | inactive | – | – | – | –
3 | CCCCC[C@H]1OC(=O)[C@H](C)N(C)C1=O | – | Soluble | Soluble | inactive | –
4 | CCCCC[C@@H]1OC(=O)[C@@H](C)N(C)C(=O)[C@H](CCCCC)OC(=O)[C@@H](C)N(C)C(=O)[C@H](CCCCC)OC(=O)[C@@H](C)N(C)C(=O)[C@H](CCCCC)OC(=O)[C@@H](C)N(C)C(=O)[C@H](CCCCC)OC(=O)[C@@H](C)N(C)C(=O)[C@H](CCCCC)OC(=O)[C@@H](C)N(C)C1=O | – | Soluble | Soluble | inactive | –
5 | CCCCC[C@@H]1OC(=O)[C@@H](C)N(C)C(=O)[C@H](CCCCC)OC(=O)[C@@H](C)N(C)C(=O)[C@H](CCCCC)OC(=O)[C@@H](C)N(C)C(=O)[C@H](CCCCC)OC(=O)[C@@H](C)N(C)C1=O | – | Soluble | Soluble | Active | 1.89
6 | CCCCC[C@@H]1OC(=O)[C@@H](C)N(C)C(=O)[C@H](CCCCC)OC(=O)[C@@H](C)N(C)C(=O)[C@H](CCCCC)OC(=O)[C@@H](C)N(C)C1=O | – | Soluble | Soluble | Active | 3.88
7 | CCCCC[C@@H]1OC(=O)[C@@H](C)N(C)C(=O)[C@H](CCCCC)OC(=O)[C@@H](C)N(C)C1=O | inactive | Soluble | Soluble | inactive | –
